Source: ChEMBL document CHEMBL1156274, “Potent arylsulfonamide inhibitors of tumor necrosis factor-alpha converting enzyme able to reduce activated leukocyte cell adhesion molecule shedding in cancer cell models” (J Med Chem, 2010)

Columns and labels:
[1] = target: T1, Disintegrin and metalloproteinase domain-containing protein 10 (Homo sapiens, UniProt O14672); assay: Inhibition of human recombinant ADAM10 by fluorometric assay
T1 sequence (O14672 whole entry): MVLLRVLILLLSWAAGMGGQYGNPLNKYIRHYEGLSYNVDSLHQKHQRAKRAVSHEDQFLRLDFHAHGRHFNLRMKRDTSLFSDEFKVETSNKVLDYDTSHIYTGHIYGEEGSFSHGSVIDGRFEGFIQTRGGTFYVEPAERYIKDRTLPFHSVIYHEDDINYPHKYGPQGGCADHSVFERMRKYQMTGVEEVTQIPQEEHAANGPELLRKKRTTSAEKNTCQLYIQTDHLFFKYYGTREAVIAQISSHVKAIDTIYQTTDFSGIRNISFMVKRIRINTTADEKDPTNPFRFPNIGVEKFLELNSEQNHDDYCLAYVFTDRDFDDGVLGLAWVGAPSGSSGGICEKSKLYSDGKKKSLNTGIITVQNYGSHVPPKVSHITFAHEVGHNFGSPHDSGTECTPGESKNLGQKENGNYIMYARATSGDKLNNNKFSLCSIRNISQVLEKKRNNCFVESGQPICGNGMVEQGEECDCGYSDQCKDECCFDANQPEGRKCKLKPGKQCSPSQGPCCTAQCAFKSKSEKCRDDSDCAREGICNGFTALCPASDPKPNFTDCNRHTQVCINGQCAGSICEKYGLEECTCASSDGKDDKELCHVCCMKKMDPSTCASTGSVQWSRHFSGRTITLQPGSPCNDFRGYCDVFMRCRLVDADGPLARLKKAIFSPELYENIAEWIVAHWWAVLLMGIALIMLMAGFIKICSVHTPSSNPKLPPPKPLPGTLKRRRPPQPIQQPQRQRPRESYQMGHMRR
Method in brief: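 Recombinant human ADAM-10 (20 nM) preincubated with seven inhibitor concentrations for 1 h at 37 °C in Tris 25 mM, ZnCl2 25 μM, Brij-35 0.005%, pH 9. Fluorogenic substrate Mca-Lys-Pro-Leu-Gly-Leu-Dap(Dnp)-Ala-Arg-NH2 at 10 μM final. Fluorescence (ex 325/em 395 nm) monitored every 15 s for 20 min. IC50 from initial velocities versus inhibitor-free control; mean of three independent experiments in duplicate.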

Interstitial collagenase = target: T2, Interstitial collagenase (Homo sapiens, UniProt P03956); assay: Inhibition of MMP1 by fluorometric assay
T2 sequence (P03956 whole entry): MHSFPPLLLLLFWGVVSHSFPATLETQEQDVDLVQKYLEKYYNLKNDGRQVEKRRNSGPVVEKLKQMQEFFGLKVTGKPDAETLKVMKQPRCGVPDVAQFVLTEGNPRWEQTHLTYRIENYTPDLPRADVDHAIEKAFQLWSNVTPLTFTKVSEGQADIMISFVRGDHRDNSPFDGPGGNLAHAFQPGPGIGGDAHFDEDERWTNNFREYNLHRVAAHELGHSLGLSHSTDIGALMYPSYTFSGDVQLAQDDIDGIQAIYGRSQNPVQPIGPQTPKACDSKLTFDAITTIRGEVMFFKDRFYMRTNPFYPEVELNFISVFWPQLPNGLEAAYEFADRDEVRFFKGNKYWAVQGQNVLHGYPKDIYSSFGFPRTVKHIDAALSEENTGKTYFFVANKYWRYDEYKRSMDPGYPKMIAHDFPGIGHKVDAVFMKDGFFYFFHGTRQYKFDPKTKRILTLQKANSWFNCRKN

[2] = target: T3, Disintegrin and metalloproteinase domain-containing protein 17 (Homo sapiens, UniProt P78536); assay: Inhibition of human recombinant ADAM17 by fluorometric assay
[3] = target: Matrix metalloproteinase-9 (Homo sapiens, UniProt P14780); assay: Inhibition of MMP9 by fluorometric assay
[4] = target: 72 kDa type IV collagenase (Homo sapiens, UniProt P08253)
[5] = target: Matrix metalloproteinase-14 (Homo sapiens, UniProt P50281); assay: Inhibition of human recombinant MMP14 by fluorometric assay
Method in brief: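 Fluorogenic substrate Mca-Lys-Pro-Leu-Gly-Leu-Dap(Dnp)-Ala-Arg-NH2 (2 μM final). Enzymes: APMA-activated (2 mM, 2 h, 37 °C) pro-MMP-1 at 2.0 nM; MMP-14 catalytic domain at 1.0 nM. Each enzyme preincubated 4 h at 25 °C with seven inhibitor concentrations in Tris 50 mM pH 7.5, NaCl, CaCl2, Brij-35, 1% DMSO. Fluorescence (ex 325/em 395 nm) read every 15 s for 20 min.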

[6] = target: T3, Disintegrin and metalloproteinase domain-containing protein 17; settings: for inhibition: A2774, at 10 µM; for IC50: A2774
[7] = target: T3, Disintegrin and metalloproteinase domain-containing protein 17; assay: Inhibition of ADAM17 in human A2774 cells assessed as inhibition of EGF-induced sALCAM release by ELISA; type: cell-based
[8] = target: T3, Disintegrin and metalloproteinase domain-containing protein 17; assay: Inhibition of ADAM17 in human MDA-MB-468 cells assessed as inhibition of constitutive sALCAM release by ELISA; type: cell-based
[9] = target: T3, Disintegrin and metalloproteinase domain-containing protein 17; assay: Inhibition of ADAM17 in human MDA-MB-468 cells assessed as inhibition of pervanadate-induced sALCAM release by ELISA; type: cell-based
[10] = target: T3, Disintegrin and metalloproteinase domain-containing protein 17; assay: Inhibition of ADAM17 in human GI-CA-N cells assessed as inhibition of constitutive sALCAM release by ELISA; type: cell-based
[11] = Cytotoxicity against human GI-CA-N cells after 72 hrs by MTT assay; type: cell-based
Method in brief: (§1)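 Cell lines grown in RPMI 1640 with 10% heat-inactivated FCS, 2 mM glutamine and penicillin-streptomycin at 37 °C, 5% CO2. Seeded at 2 × 10^3 cells/well and exposed to a range of inhibitor concentrations (DMSO stocks) for 24, 48 or 72 h at 37 °C. MTT added for 4 h, formazan dissolved in DMSO, absorbance read at 540 nm; mean of triplicates.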

[12] = target: T3, Disintegrin and metalloproteinase domain-containing protein 17; assay: Inhibition of ADAM17 in human MCF7 cells assessed as inhibition of pervanadate-induced sALCAM release by ELISA; type: cell-based
[13] = target: T3, Disintegrin and metalloproteinase domain-containing protein 17; assay: Inhibition of ADAM17 in human MCF7 cells assessed as inhibition of constitutive sALCAM release by ELISA; type: cell-based
[14] = target: T3, Disintegrin and metalloproteinase domain-containing protein 17; assay: Inhibition of ADAM17 in human A2774 cells assessed as inhibition of pervanadate-induced sALCAM release by ELISA; type: cell-based
[15] = Cytotoxicity against human A2774 cells after 72 hrs by MTT assay; type: cell-based; settings: a2774, 72 h; method in brief: as §1
SK-OV-3 = assay: Cytotoxicity against human SKOV3 cells after 72 hrs by MTT assay; type: cell-based; settings: sk-ov-3, 72 h; method in brief: as §1
MCF7 = assay: Cytotoxicity against human MCF7 cells after 72 hrs by MTT assay; type: cell-based; settings: mcf7, 72 h; method in brief: as §1
[16] = target: T3, Disintegrin and metalloproteinase domain-containing protein 17; assay: Inhibition of ADAM17 in human GI-CA-N cells assessed as inhibition of pervanadate-induced sALCAM release by ELISA; type: cell-based
[17] = target: T3, Disintegrin and metalloproteinase domain-containing protein 17; assay: Inhibition of ADAM17 in human A2774 cells assessed as inhibition of constitutive sALCAM release by ELISA; type: cell-based
[18] = target: T3, Disintegrin and metalloproteinase domain-containing protein 17; assay: Inhibition of ADAM17 in human MDA-MB-468 cells assessed as inhibition of EGF-induced sALCAM release by ELISA; type: cell-based
[19] = target: T3, Disintegrin and metalloproteinase domain-containing protein 17; assay: Inhibition of ADAM17 in human MCF7 cells assessed as inhibition of EGF-induced sALCAM release by ELISA; type: cell-based
MDA-MB-468 = assay: Cytotoxicity against human MDA-MB-468 cells after 72 hrs by MTT assay; type: cell-based; settings: mda-mb-468, 72 h; method in brief: as §1
[20] = target: T3, Disintegrin and metalloproteinase domain-containing protein 17; assay: Inhibition of ADAM17 in human SKOV3 cells assessed as inhibition of EGF-induced sALCAM release by ELISA; type: cell-based, SK-OV-3
[21] = target: T3, Disintegrin and metalloproteinase domain-containing protein 17; assay: Inhibition of ADAM17 in human SKOV3 cells assessed as inhibition of constitutive sALCAM release by ELISA; type: cell-based, SK-OV-3

Matrix metalloproteinase-9, sequence (P14780 whole entry): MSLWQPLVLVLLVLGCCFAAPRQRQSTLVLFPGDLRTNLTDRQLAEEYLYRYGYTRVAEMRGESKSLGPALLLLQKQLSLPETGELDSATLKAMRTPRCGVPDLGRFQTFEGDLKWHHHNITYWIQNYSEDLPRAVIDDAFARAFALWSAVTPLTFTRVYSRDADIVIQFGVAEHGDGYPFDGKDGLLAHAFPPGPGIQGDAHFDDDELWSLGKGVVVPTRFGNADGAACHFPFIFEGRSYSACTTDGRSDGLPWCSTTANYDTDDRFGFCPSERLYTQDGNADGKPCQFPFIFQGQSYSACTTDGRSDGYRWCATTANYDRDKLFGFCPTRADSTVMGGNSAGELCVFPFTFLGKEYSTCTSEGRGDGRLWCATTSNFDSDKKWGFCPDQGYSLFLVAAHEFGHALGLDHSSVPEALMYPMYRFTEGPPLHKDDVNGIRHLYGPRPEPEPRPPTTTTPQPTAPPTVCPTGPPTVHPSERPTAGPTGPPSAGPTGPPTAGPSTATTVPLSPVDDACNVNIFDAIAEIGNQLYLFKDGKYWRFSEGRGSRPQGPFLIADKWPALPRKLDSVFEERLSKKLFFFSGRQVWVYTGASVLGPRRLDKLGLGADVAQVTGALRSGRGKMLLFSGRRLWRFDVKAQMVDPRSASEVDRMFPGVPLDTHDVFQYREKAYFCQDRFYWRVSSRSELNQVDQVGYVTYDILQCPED
T3 sequence (P78536 whole entry, the tested form may be a part): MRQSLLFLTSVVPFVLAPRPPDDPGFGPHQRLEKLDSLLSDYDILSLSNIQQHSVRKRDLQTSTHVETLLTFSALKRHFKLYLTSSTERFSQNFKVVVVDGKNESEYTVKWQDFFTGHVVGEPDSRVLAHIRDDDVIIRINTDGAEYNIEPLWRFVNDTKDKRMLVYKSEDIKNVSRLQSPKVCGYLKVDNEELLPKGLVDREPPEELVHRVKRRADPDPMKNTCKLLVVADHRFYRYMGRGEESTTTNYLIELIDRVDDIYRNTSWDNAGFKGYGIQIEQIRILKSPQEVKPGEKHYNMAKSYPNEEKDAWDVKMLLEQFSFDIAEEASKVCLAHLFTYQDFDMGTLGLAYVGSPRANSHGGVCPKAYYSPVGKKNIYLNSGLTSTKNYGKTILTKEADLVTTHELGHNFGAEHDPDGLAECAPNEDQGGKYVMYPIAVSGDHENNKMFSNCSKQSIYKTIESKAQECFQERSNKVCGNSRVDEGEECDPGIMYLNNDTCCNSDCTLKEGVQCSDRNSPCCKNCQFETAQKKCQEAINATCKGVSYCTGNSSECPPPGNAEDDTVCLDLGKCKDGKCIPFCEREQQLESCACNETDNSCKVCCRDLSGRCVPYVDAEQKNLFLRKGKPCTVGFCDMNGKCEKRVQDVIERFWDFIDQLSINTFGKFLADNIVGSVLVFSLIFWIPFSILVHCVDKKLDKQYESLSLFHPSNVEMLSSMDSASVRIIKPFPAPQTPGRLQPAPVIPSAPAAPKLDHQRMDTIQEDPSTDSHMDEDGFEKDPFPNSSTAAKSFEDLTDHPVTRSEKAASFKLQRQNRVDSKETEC
72 kDa type IV collagenase, sequence (P08253 whole entry): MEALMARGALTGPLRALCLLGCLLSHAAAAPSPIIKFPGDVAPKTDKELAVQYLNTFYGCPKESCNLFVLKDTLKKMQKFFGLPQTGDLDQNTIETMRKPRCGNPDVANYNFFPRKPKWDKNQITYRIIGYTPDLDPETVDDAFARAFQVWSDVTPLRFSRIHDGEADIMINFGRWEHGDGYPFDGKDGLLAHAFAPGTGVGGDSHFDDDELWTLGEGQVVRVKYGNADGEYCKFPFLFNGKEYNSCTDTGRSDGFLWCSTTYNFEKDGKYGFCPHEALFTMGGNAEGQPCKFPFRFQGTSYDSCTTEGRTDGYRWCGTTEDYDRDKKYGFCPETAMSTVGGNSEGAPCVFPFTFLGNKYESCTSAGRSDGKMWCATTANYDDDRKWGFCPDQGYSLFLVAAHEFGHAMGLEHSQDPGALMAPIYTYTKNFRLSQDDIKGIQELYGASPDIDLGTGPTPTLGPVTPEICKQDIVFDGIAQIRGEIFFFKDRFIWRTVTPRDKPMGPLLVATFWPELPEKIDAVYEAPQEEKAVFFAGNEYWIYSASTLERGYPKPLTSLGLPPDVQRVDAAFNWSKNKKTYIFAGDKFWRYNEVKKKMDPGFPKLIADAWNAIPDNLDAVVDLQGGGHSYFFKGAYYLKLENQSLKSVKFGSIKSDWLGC

| Compound | IC50 (Interstitial collagenase) [nM] | IC50 [2] [nM] | IC50 [3] [nM] | IC50 [4] [nM] | IC50 [5] [nM] | inhibition [6] [%] | other results |
| --- | --- | --- | --- | --- | --- | --- | --- |
| O=C(NO)[C@@H](CCN1C(=O)c2ccccc2C1=O)NS(=O)(=O)c1ccc(-c2ccccc2C(F)(F)F)cc1 | 5000 | 44000 | 430 | 390 | 1800 | – | – |
| CC(C)ON(CC(=O)NO)S(=O)(=O)c1ccc(-c2ccccc2)cc1 | – | 120000 | – | – | – | 0 | – |
| O=C(CNS(=O)(=O)c1ccc(-c2ccccc2)cc1)NO | – | 2400 | – | – | – | 35 | – |
| O=C(CNS(=O)(=O)c1ccc(Br)cc1)NO | 270 | 3900 | 290 | 40 | 360 | 13 | – |
| COc1ccc(S(=O)(=O)N(CC(=O)NO)OC(C)C)cc1 | 110000 | 180000 | 4100 | 5000 | 9500 | 0 | – |
| COc1ccc(S(=O)(=O)NCC(=O)NO)cc1 | – | – | – | – | 210 | 32 | – |
| COc1ccc(S(=O)(=O)N(OC(C)C)[C@@H](C(=O)NO)C(C)C)cc1 | 1100 | 10000 | 170 | 190 | 240 | 0 | – |
| CC(=O)NCC[C@@H](NS(=O)(=O)c1ccc(-c2ccccc2)cc1)C(=O)NO | 196 | 300 | 8.6 | 0.7 | 34 | – | – |
| COc1ccc(S(=O)(=O)N(CC(=O)NO)CC(C)C)cc1 | – | 2300 | 4.8 | 13 | 13 | 26 | – |
| CC(C)CN(CC(=O)NO)S(=O)(=O)c1ccc(-c2ccccc2)cc1 | – | 53000 | – | – | – | 14 | – |

Now from value to compound, other results behind:

| IC50 (Interstitial collagenase) [nM] | IC50 [2] [nM] | IC50 [3] [nM] | IC50 [4] [nM] | IC50 [5] [nM] | inhibition [6] [%] | Compound | other results |
| --- | --- | --- | --- | --- | --- | --- | --- |
| 400 | 59 | 13 | 21 | 29 | – | CC#CCOc1ccc(S(=O)(=O)N(CC(C)C)[C@H](CCN2C(=O)c3ccccc3C2=O)C(=O)NO)cc1 | IC50 [1]: 2000 nM |
| 4 | 210 | 1.1 | 1.5 | 0.9 | – | O=C(NO)[C@@H](CCN1C(=O)c2ccccc2C1=O)NS(=O)(=O)c1ccc(Br)cc1 | – |
| 1100 | 1.6 | 46 | 17 | 210 | – | CC#CCOc1ccc(S(=O)(=O)N[C@H](CCNC(=O)OCc2ccccc2)C(=O)NO)cc1 | IC50 [1]: 240 nM; IC50 [7]: 890 nM; IC50 [8]: 420 nM; IC50 [9]: 1100 nM; IC50 [6]: 11 nM; IC50 [10]: 90 nM; Activity [11]: Not Active; IC50 [12]: 53 nM; IC50 [13]: 1600 nM; IC50 [14]: 11 nM; Activity [15]: Not Active; Activity (SK-OV-3): Not Active; Activity (MCF7): Not Active; IC50 [16]: 500 nM; IC50 [17]: 260 nM; IC50 [18]: 110 nM; IC50 [19]: 420 nM; Activity (MDA-MB-468): Not Active; IC50 [20]: 3.2 nM |
| 56 | 1100 | 7.2 | 29 | 16 | 9 | COc1ccc(S(=O)(=O)N(CC(C)C)[C@@H](C(=O)NO)C(C)C)cc1 | – |
| – | 160 | – | – | – | 33 | COc1ccc(S(=O)(=O)N(Cc2cccnc2)[C@@H](C(=O)NO)C(C)C)cc1.Cl [CGS-27023A] | IC50 [1]: 890 nM; IC50 [7]: 3200 nM; IC50 [8]: 1400 nM; IC50 [9]: 10000 nM; IC50 [10]: 4400 nM; Activity [11]: Not Active; IC50 [12]: 750 nM; IC50 [13]: 6900 nM; IC50 [14]: 380 nM; Activity [15]: Not Active; Activity (SK-OV-3): Not Active; Activity (MCF7): Not Active; IC50 [16]: 1100 nM; IC50 [21]: 13000 nM; IC50 [17]: 18000 nM; IC50 [18]: 750 nM; IC50 [19]: 3000 nM; Activity (MDA-MB-468): Not Active; IC50 [20]: 110 nM |
| 1500 | 110 | 190 | 190 | 300 | – | CC(=O)NCC[C@@H](NS(=O)(=O)c1ccc(Br)cc1)C(=O)NO | IC50 [1]: 2300 nM |
| 350 | 0.7 | 3.5 | 4.2 | 4.3 | – | CC#CCOc1ccc(S(=O)(=O)N[C@H](CCN2C(=O)c3ccccc3C2=O)C(=O)NO)cc1 | IC50 [1]: 190 nM; IC50 [7]: 550 nM; IC50 [8]: 1700 nM; IC50 [9]: 800 nM; IC50 [6]: 15 nM; IC50 [10]: 97 nM; Activity [11]: Not Active; IC50 [12]: 51 nM; IC50 [13]: 1400 nM; IC50 [14]: 15 nM; Activity [15]: Not Active; Activity (SK-OV-3): Not Active; Activity (MCF7): Not Active; IC50 [16]: 73 nM; IC50 [21]: 2600 nM; IC50 [17]: 1100 nM; IC50 [18]: 280 nM; IC50 [19]: 760 nM; Activity (MDA-MB-468): Not Active; IC50 [20]: 4.3 nM |
